Our source for the LD50, Activity and Ratio values is ChEMBL document CHEMBL3272084, “Adamantane and protoadamantanealkanamines as potential anti-Parkinson agents” (J Med Chem, 1976).

Active and inactive are the calls of the source. The calls are words filed in the database; no cut-off is given here. Where only a bound is given, the exact number is not on record here.

What is called LD50 is the dose at which mortality reaches 50%.

Series [1] can be described thus: (§1) Acute toxicity in ip dosed albino CFW mouse assessed as mortality measured over 48 hrs. It counts as organism-based. The note with it: albino CFW, in vivo.
Series [2] is described as follows: (§2) Acute toxicity in po dosed albino CFW mouse assessed as mortality measured over 48 hrs. The note with it: albino CFW, in vivo. It counts as organism-based.
The subject of series [3] is Mus musculus. Description: Antiparkinsonian activity in CFW mouse assessed as reversal of reserpine-induced catalepsy at 0.16 mmol/kg, sc measured every 30 mins up to 1.5 hrs. The format is functional, organism-based.
Series [4] has as its system Mus musculus. Kind of series: Antidepressant activity in CFW mouse assessed as reversal of reserpine-induced hypothermia by measuring temperature index at 0.16 mmol/kg, sc measured every 30 mins up to 1.5 hrs. It counts as functional.
The subject of series [5] is Mus musculus. Description: Antidepressant activity in CFW mouse assessed as reversal of reserpine-induced hypothermia by measuring temperature index at 0.09 mmol/kg, sc measured every 30 mins up to 1.5 hrs. The format is functional. The gist of the method: (§3)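 Groups of five CFW mice received reserpine 4 mg/kg sc. After 2.5 h, rectal temperature was taken. The temperature index (TI) is the sum of the group's mean changes from its mean initial temperature at 30, 60 and 90 min. Scoring: 0 = no effect, 1 = TI 5–10, 2 = TI >10. A run was repeated if the reserpine control TI fell outside −5 to −15.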

The subject of series [6] is Mus musculus. Described as §1. The note with it: in vivo, 48 h. The format is organism-based.
The subject of series [7] is Mus musculus. Described as §2. It counts as organism-based. The note with it: in vivo, 48 h.
For series [8], the system named is Mus musculus. Kind of series: Antidepressant activity in CFW mouse assessed as reversal of reserpine-induced hypothermia by measuring temperature index at 0.03 mmol/kg, sc measured every 30 mins up to 1.5 hrs. The format is functional. Summed up: as §3
Series [9] deals with Rattus norvegicus. Description: Antiparkinsonian activity in Wistar rat assessed as reversal of reserpine-induced catalepsy at 0.14 mmol/kg, po measured every 30 mins up to 1.5 hrs. The format is functional, organism-based.
Series [10] deals with Mus musculus. Description: Antiparkinsonian activity in CFW mouse assessed as reversal of reserpine-induced catalepsy at 0.09 mmol/kg, sc measured every 30 mins up to 1.5 hrs. The format is functional, organism-based. Summed up:
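Groups of five CFW mice were given reserpine 4 mg/kg sc, and catalepsy was assessed 2.5 h later. Reversal was scored 0–5: 0 no effect, 1 marginal, 2 significant, 3 marked, 4 approaching complete, 5 complete reversal.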

For series [11], the system named is Rattus norvegicus. Kind of series: Antiparkinsonian activity in Wistar rat assessed as reversal of reserpine-induced catalepsy at 0.07 mmol/kg, po measured every 30 mins up to 1.5 hrs. It counts as functional, organism-based.
The test system of series [12] is Mus musculus. Kind of series: Antiparkinsonian activity in CFW mouse assessed as reversal of reserpine-induced catalepsy at 0.20 mmol/kg, sc measured every 30 mins up to 1.5 hrs. It counts as functional, organism-based.
In series [13] the test system is Mus musculus. Kind of series: Antidepressant activity in CFW mouse assessed as reversal of reserpine-induced hypothermia by measuring temperature index at 0.20 mmol/kg, sc measured every 30 mins up to 1.5 hrs. The format is functional, organism-based.
Series [14] deals with Rattus norvegicus. Kind of series: Antiparkinsonian activity in Wistar rat assessed as reversal of reserpine-induced catalepsy at 0.16 mmol/kg, po measured every 30 mins up to 1.5 hrs. The format is functional, organism-based.
In series [15] the test system is Mus musculus. Kind of series: Antiparkinsonian activity in CFW mouse assessed as reversal of reserpine-induced catalepsy at 0.02 mmol/kg, sc measured every 30 mins up to 1.5 hrs. It counts as functional, organism-based.
The test system of series [16] is Mus musculus. Description: Antidepressant activity in CFW mouse assessed as reversal of reserpine-induced hypothermia by measuring temperature index at 0.02 mmol/kg, sc measured every 30 mins up to 1.5 hrs. It counts as functional, organism-based.
Series [17] relates to Rattus norvegicus. Kind of series: Potency index, ratio of compound to amantadine for antiparkinsonian activity in po dosed Wistar rat assessed as reversal of reserpine-induced catalepsy. It counts as functional.
In series [18] the test system is Mus musculus. Description: Antiparkinsonian activity in CFW mouse assessed as reversal of reserpine-induced catalepsy at 0.08 mmol/kg, sc measured every 30 mins up to 1.5 hrs. The format is functional, organism-based.
Series [19] relates to Rattus norvegicus. Kind of series: Antiparkinsonian activity in Wistar rat assessed as reversal of reserpine-induced catalepsy at 0.11 mmol/kg, po measured every 30 mins up to 1.5 hrs. The format is functional, organism-based.
Series [20] relates to Mus musculus. Kind of series: Antidepressant activity in CFW mouse assessed as reversal of reserpine-induced hypothermia by measuring temperature index at 0.04 mmol/kg, sc measured every 30 mins up to 1.5 hrs. It counts as functional.
Series [21] relates to Rattus norvegicus. Description: Antiparkinsonian activity in Wistar rat assessed as reversal of reserpine-induced catalepsy at 0.08 mmol/kg, po measured every 30 mins up to 1.5 hrs. The format is functional, organism-based.
The test system of series [22] is Mus musculus. Description: Antiparkinsonian activity in CFW mouse assessed as reversal of reserpine-induced catalepsy at 0.13 mmol/kg, sc measured every 30 mins up to 1.5 hrs. The format is functional, organism-based.
Series [23] has as its system Mus musculus. Kind of series: Antidepressant activity in CFW mouse assessed as reversal of reserpine-induced hypothermia by measuring temperature index at 0.13 mmol/kg, sc measured every 30 mins up to 1.5 hrs. The format is functional, organism-based.
For series [24], the system named is Mus musculus. Kind of series: Antidepressant activity in CFW mouse assessed as reversal of reserpine-induced hypothermia by measuring temperature index at 0.11 mmol/kg, sc measured every 30 mins up to 1.5 hrs. The format is functional, organism-based.
In series [25] the test system is Mus musculus. Description: Antiparkinsonian activity in CFW mouse assessed as reversal of reserpine-induced catalepsy at 0.11 mmol/kg, sc measured every 30 mins up to 1.5 hrs. It counts as functional, organism-based.
Series [26] relates to Mus musculus. Description: Antiparkinsonian activity in CFW mouse assessed as reversal of reserpine-induced catalepsy at 0.05 mmol/kg, sc measured every 30 mins up to 1.5 hrs. The format is functional, organism-based.
Series [27] relates to Mus musculus. Description: Antidepressant activity in CFW mouse assessed as reversal of reserpine-induced hypothermia by measuring temperature index at 0.05 mmol/kg, sc measured every 30 mins up to 1.5 hrs. It counts as functional, organism-based.

Take `Cl.NC1CC2CC3CC(C2)C1C3` (stereo not given): the LD50 at 48 h in series [1] amounted to 800 µmol/kg; in [2], 3200 µmol/kg. For the same compound, the result in the series with Mus musculus [3] and in the series with Mus musculus [4] was inactive.
Take `Cl.c1ccc(CCNC2CC3CC4CC(C3)C2C4)cc1` (stereo in doubt; 12): the results for the LD50 at 48 h in [1] and in series [2] were 300 µmol/kg and 1000 µmol/kg, respectively. For the same compound, in the series on Mus musculus [5], the Activity came out at 5.
As to `Cl.c1ccc(CCNC2CC3CC4CC(C3)C2C4)cc1` (stereo in doubt; 13), the LD50 in the series on Mus musculus [6] was determined as 0.2 mmol/kg; in the series on Mus musculus [7] it was 0.5 mmol/kg. In the series with Mus musculus [8], the Activity is 5.
Regarding `c1ccc(CCNC2CC3CC4CC(C3)C2C4)cc1` (stereo in doubt; 12), in the series on Rattus norvegicus [9], the result was inactive. In addition, the result in the series on Mus musculus [10] was Active.
On to `Cl.c1ccc(CNC2CC3CC4CC(C3)C2C4)cc1` (stereo not given), for which the LD50 at 48 h in series [1] turned out to be 500 µmol/kg; in series [2] it was 700 µmol/kg. Further, the result with Mus musculus [10] and in the series with Rattus norvegicus [11] was Active. In addition, the Activity in the series on Mus musculus [5] is listed as above 10.
With `CNC1CC2CC3CC(C2)C1C3.Cl` (stereo not given), the LD50 at 48 h came to 700 µmol/kg in series [1] and 2000 µmol/kg in [2]. Besides, the outcome in the series on Mus musculus [12] was Active. Further, the result in the series on Mus musculus [13] was inactive.
With `CNCC12CC3CC(CC(C3)C1Cl)C2.Cl` (stereo not given), the values for the LD50 at 48 h in series [1] and in [2] were 600 µmol/kg and 1200 µmol/kg, respectively. The outcome in the series on Rattus norvegicus [14] was Active. The result in the series with Mus musculus [15] and in the series with Mus musculus [16] was inactive. Further, the Ratio with Rattus norvegicus [17] was found to be 2.
Take `CNCCC12CC3CC(CC(C3)C1Br)C2.O=C(O)/C=C\C(=O)O` (stereo not given): the figures for the LD50 at 48 h in [1] and in series [2] were 400 µmol/kg and 1600 µmol/kg, respectively. The result in the series on Mus musculus [18] was inactive. Also, the result in the series with Rattus norvegicus [19] was Active. Also, the Activity in the series on Mus musculus [20] is given as 5.
As for `Br.CN1CCN(CC23CC4CC(CC(C4)C2Br)C3)CC1` (stereo not given), the result with Rattus norvegicus [21], in the series on Mus musculus [22] and with Mus musculus [23] was inactive. In addition, the LD50 at 48 h in series [1] came to 600 µmol/kg; in series [2] it was 1200 µmol/kg.
In the case of `Cl.OCCNC1CC2CC3CC(C2)C1C3` (stereo not given), the median lethal dose (LD50) at 48 h in series [1] is 600 µmol/kg; in series [2] it was 2600 µmol/kg. In addition, the outcome with Mus musculus [24] and in the series with Mus musculus [25] was inactive.
With `O=C(O)/C=C\C(=O)O.c1ccc(CNCC2CC3CC4CC(C3)C2C4)cc1` (stereo not given), the LD50 at 48 h was found to be 200 µmol/kg in series [1] and 500 µmol/kg in [2]. The outcome in the series with Mus musculus [26] and with Mus musculus [27] was inactive.
